Results as given in ChEMBL document CHEMBL5724801, “EUbOPEN Chemogenomics Library - Multiplex” (2024).
“And” between values parts separate entries of the source, which are not always exact repeats. Equal entries are not always repeated.

Test system: Fibroblast
Experiment: Multiplex assay against human fibroblast
Format: toxicity, cell-based
Summary of the method: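 Hoechst33342, BioTracker Green Microtubule Cytoskeleton Dye, MitoTracker Red and Annexin V Alexa Fluor 680 were added to live cells at seeding, and imaging on a CQ1 microscope at 37°C and 5% CO2 followed compound addition. Gating by CellPathfinder machine learning separated cells into Hoechst high-intensity objects or normal cells, then normal cells into healthy, pyknosed or fragmented nuclei, then pyknosed cells into mitotic or apoptotic. Per cents of healthy-nucleus cells are reported for the tubulin, mitochondrial-mass and membrane-permeability phenotypes.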

[1] = 12 h, 1 µM, compound concentration 1 uM
[2] = 12 h, 10 µM, compound concentration 10 uM
[3] = 24 h, 1 µM, compound concentration 1 uM
[4] = 24 h, 10 µM, compound concentration 10 uM
[5] = 48 h, 1 µM, compound concentration 1 uM
[6] = 48 h, 10 µM, compound concentration 10 uM

## O=C(Nc1cc(C(F)(F)F)ccc1N1CCCCC1)c1ccncc1
[1]
  Population Fragmented Nuclei (%): 13.9% and 8.06%
  Population Healthy Nuclei (%): 57.22% and 74.41%
  Population Hoechst High Intensity Objects (%): 0%
  Population Membrane Permeable-Phenotype (%): 1.87% and 1.91%
  Population Mitochondria Different-Phenotype (%): 6.54% and 10.83%
  Population Mitotic Cells (%): 92.59% and 75.68%
  Population Normal (%): 100%
  Population Pyknosed Nuclei (%): 28.88% and 17.54%
  Population Tubulin-Different-Phenotype (%): 13.08% and 22.93%
  Total Cell Count: 187 and 211
[2]
  Population Apoptotic (%): 17.46% and 11.48%
  Population Fragmented Nuclei (%): 7.6% and 3.1%
  Population Healthy Nuclei (%): 55.56% and 69.91%
  Population Hoechst High Intensity Objects (%): 0%
  Population Membrane Permeable-Phenotype (%): 9.47% and 6.96%
  Population Mitochondria Different-Phenotype (%): 26.32% and 21.52%
  Population Mitotic Cells (%): 82.54% and 88.52%
  Population Normal (%): 100%
  Population Pyknosed Nuclei (%): 36.84% and 26.99%
  Population Tubulin-Different-Phenotype (%): 35.79% and 71.52%
  Total Cell Count: 171 and 226
[3]
  Population Apoptotic (%): 11.76% and 28.57%
  Population Fragmented Nuclei (%): 9.18% and 7.73%
  Population Healthy Nuclei (%): 74.4% and 82.13%
  Population Hoechst High Intensity Objects (%): 0%
  Population Membrane Permeable-Phenotype (%): 4.55% and 4.12%
  Population Mitochondria Different-Phenotype (%): 4.55% and 8.82%
  Population Mitotic Cells (%): 88.24% and 71.43%
  Population Normal (%): 100%
  Population Pyknosed Nuclei (%): 16.43% and 10.14%
  Population Tubulin-Different-Phenotype (%): 16.23% and 21.76%
  Total Cell Count: 207
[4]
  Population Apoptotic (%): 20.83% and 16.98%
  Population Fragmented Nuclei (%): 6.81% and 3.07%
  Population Healthy Nuclei (%): 68.06% and 73.68%
  Population Hoechst High Intensity Objects (%): 0%
  Population Membrane Permeable-Phenotype (%): 5.38% and 5.95%
  Population Mitochondria Different-Phenotype (%): 30.77% and 20.24%
  Population Mitotic Cells (%): 79.17% and 83.02%
  Population Normal (%): 100%
  Population Pyknosed Nuclei (%): 25.13% and 23.25%
  Population Tubulin-Different-Phenotype (%): 53.08% and 70.24%
  Total Cell Count: 191 and 228
[5]
  Population Apoptotic (%): 11.11% and 10%
  Population Fragmented Nuclei (%): 14.08% and 11%
  Population Healthy Nuclei (%): 81.69% and 84.21%
  Population Hoechst High Intensity Objects (%): 0%
  Population Membrane Permeable-Phenotype (%): 1.72% and 2.84%
  Population Mitochondria Different-Phenotype (%): 8.62% and 5.11%
  Population Mitotic Cells (%): 88.89% and 90%
  Population Normal (%): 100%
  Population Pyknosed Nuclei (%): 4.23% and 4.78%
  Total Cell Count: 213 and 209
[6]
  Population Fragmented Nuclei (%): 9.23% and 2.62%
  Population Healthy Nuclei (%): 81.54% and 82.97%
  Population Hoechst High Intensity Objects (%): 0%
  Population Membrane Permeable-Phenotype (%): 0% and 7.37%
  Population Mitochondria Different-Phenotype (%): 17.61% and 13.68%
  Population Mitotic Cells (%): 61.11% and 90.91%
  Population Normal (%): 100%
  Population Pyknosed Nuclei (%): 9.23% and 14.41%
  Population Tubulin-Different-Phenotype (%): 31.45% and 73.68%
  Total Cell Count: 195 and 229

## NCCc1cn(S(=O)(=O)c2c(Cl)nc3sccn23)c2ccccc12.O=C(O)C(=O)O
[1]
  Population Apoptotic (%): 45%
  Population Fragmented Nuclei (%): 20% and 34%
  Population Healthy Nuclei (%): 65% and 37%
  Population Hoechst High Intensity Objects (%): 4% and 3%
  Population Membrane Permeable-Phenotype (%): 0% and 13%
  Population Mitochondria Different-Phenotype (%): 5% and 8%
  Population Mitotic Cells (%): 55% and 54%
  Population Normal (%): 95% and 96%
  Population Pyknosed Nuclei (%): 14% and 28%
  Population Tubulin-Different-Phenotype (%): 40% and 62%
  Total Cell Count: 146 and 170
[2]
  Population Apoptotic (%): 78% and 57%
  Population Fragmented Nuclei (%): 20% and 24%
  Population Healthy Nuclei (%): 56% and 44%
  Population Hoechst High Intensity Objects (%): 6%
  Population Membrane Permeable-Phenotype (%): 0% and 5%
  Population Mitochondria Different-Phenotype (%): 40% and 34%
  Population Mitotic Cells (%): 21% and 42%
  Population Normal (%): 93%
  Population Pyknosed Nuclei (%): 22% and 30%
  Population Tubulin-Different-Phenotype (%): 90% and 89%
  Total Cell Count: 177 and 219
[3]
  Population Apoptotic (%): 50% and 46%
  Population Fragmented Nuclei (%): 21% and 35%
  Population Healthy Nuclei (%): 64% and 44%
  Population Hoechst High Intensity Objects (%): 3% and 4%
  Population Membrane Permeable-Phenotype (%): 0% and 18%
  Population Mitochondria Different-Phenotype (%): 13% and 11%
  Population Mitotic Cells (%): 50% and 53%
  Population Normal (%): 96% and 95%
  Population Pyknosed Nuclei (%): 13% and 20%
  Population Tubulin-Different-Phenotype (%): 42% and 70%
  Total Cell Count: 156 and 166
[4]
  Population Apoptotic (%): 77% and 72%
  Population Fragmented Nuclei (%): 22% and 30%
  Population Healthy Nuclei (%): 62% and 51%
  Population Hoechst High Intensity Objects (%): 3% and 7%
  Population Membrane Permeable-Phenotype (%): 0% and 5%
  Population Mitochondria Different-Phenotype (%): 58% and 32%
  Population Mitotic Cells (%): 22% and 27%
  Population Normal (%): 96% and 92%
  Population Pyknosed Nuclei (%): 14% and 18%
  Population Tubulin-Different-Phenotype (%): 89% and 81%
  Total Cell Count: 193 and 237
[5]
  Population Apoptotic (%): 50% and 54%
  Population Fragmented Nuclei (%): 27% and 38%
  Population Healthy Nuclei (%): 63% and 47%
  Population Hoechst High Intensity Objects (%): 4% and 6%
  Population Membrane Permeable-Phenotype (%): 2% and 9%
  Population Mitotic Cells (%): 50% and 45%
  Population Normal (%): 95% and 93%
  Population Pyknosed Nuclei (%): 9% and 14%
  Population Tubulin-Different-Phenotype (%): 46% and 58%
  Total Cell Count: 177 and 166
[6]
  Population Apoptotic (%): 85% and 75%
  Population Fragmented Nuclei (%): 22% and 31%
  Population Healthy Nuclei (%): 65% and 59%
  Population Hoechst High Intensity Objects (%): 7% and 3%
  Population Membrane Permeable-Phenotype (%): 0% and 3%
  Population Mitochondria Different-Phenotype (%): 43% and 24%
  Population Mitotic Cells (%): 14% and 25%
  Population Normal (%): 92% and 96%
  Population Pyknosed Nuclei (%): 12% and 8%
  Population Tubulin-Different-Phenotype (%): 92% and 74%
  Total Cell Count: 189 and 241
